Results published in ChEMBL document CHEMBL4339218, “Discovering New Casein Kinase 1d Inhibitors with an Innovative Molecular Dynamics Enabled Virtual Screening Workflow” (ACS Med Chem Lett, 2019).

Columns and labels:
[1] = biological target: T1, Casein kinase I isoform delta (Homo sapiens, UniProt P48730); test: Inhibition of CSNK1D (unknown origin) at 1 uM using CSNK1D/Ser/Thr 11 peptide incubated for 1 hr by FRET based Z'-LYTE assay relative to untreated control
How it was run: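 Single-point test at 1 μM ligand, in duplicate, reported as mean ± SD. Coupled-enzyme FRET readout in which a development protease cleaves only nonphosphorylated peptide. Development reagent B (1:16) then added. Coumarin/fluorescein emission ratio read after 400 nm excitation.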
Target sequence in this assay (P48730 whole entry, looked up, canonical isoform): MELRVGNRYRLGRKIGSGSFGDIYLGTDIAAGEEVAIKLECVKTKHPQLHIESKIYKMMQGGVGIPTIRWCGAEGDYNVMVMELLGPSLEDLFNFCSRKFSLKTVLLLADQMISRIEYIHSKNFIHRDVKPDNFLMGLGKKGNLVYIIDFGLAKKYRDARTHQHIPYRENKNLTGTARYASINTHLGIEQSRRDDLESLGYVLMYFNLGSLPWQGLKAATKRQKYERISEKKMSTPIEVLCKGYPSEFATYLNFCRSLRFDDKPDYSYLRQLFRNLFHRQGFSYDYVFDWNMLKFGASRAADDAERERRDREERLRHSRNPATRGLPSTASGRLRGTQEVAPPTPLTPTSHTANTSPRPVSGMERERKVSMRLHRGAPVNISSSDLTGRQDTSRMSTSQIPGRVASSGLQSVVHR

[2] = biological target: T1, Casein kinase I isoform delta; test: Inhibition of CSNK1D (unknown origin) using CSNK1D/Ser/Thr 11 peptide incubated for 1 hr by FRET based Z'-LYTE assay
How it was run: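 Full dose–response curve used for IC50. Duplicates, averaged with SD. Protease development reagent B (1:16) then added. Phosphorylation taken from the donor coumarin/acceptor fluorescein emission ratio at 400 nm excitation.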
Target sequence in this assay (P48730 whole entry, canonical isoform): as the sequence (P48730 whole entry, looked up, canonical isoform) above

inhibition [1]	IC50 [2]	Structure (SMILES)
66%	1030 nM	C[C@@H](NC(=O)c1ccc2[nH]nc(-c3cccc(NS(C)(=O)=O)c3)c2c1)c1ccccc1
92%	–	CNC(=O)c1ccc2[nH]nc(-c3cccc(C(=O)NCc4cnc(C)nc4N)c3)c2c1
80%	354 nM	CNC(=O)c1ccc2[nH]nc(-c3cccc(C(=O)NCc4cccc5ccccc45)c3)c2c1
57%	–	CNC(=O)c1ccc2[nH]nc(-c3cccc(C(=O)Nc4cc(-c5ccccn5)n[nH]4)c3)c2c1
25%	–	O=C1CCCN1Cc1nnc(-c2ccc3[nH]nc(-c4ccc(F)cc4)c3c2)[nH]1
99%	134 nM	CN(C)Cc1n[nH]c(-c2ccc3[nH]nc(-c4cccc(C(=O)Nc5ccc(F)cc5)c4)c3c2)n1
53%	848 nM	Fc1ccc(-c2n[nH]c3ccc(-c4n[nH]c(CN5CCCC5)n4)cc23)cc1
